Experimental data taken from ChEMBL document CHEMBL2203171, “The use of small molecule probes to study spatially separated stimulus-induced signaling pathways” (Bioorg Med Chem Lett, 2012).
The source made the active and inactive calls. The rule behind the calls is not given here.

Columns and labels:
Format in all cases: cell-based
[1] = target: T1, Inhibitor of nuclear factor kappa-B kinase subunit beta (Mus musculus) (UniProt O88351); test: Inhibition of IKKbeta in C57BL/6 mouse BMDM cells assessed as inhibition of TNFalpha-induced IkappaBalpha phosphorylation at 25 uM after 5 mins by Western blot analysis
T1 sequence (whole entry): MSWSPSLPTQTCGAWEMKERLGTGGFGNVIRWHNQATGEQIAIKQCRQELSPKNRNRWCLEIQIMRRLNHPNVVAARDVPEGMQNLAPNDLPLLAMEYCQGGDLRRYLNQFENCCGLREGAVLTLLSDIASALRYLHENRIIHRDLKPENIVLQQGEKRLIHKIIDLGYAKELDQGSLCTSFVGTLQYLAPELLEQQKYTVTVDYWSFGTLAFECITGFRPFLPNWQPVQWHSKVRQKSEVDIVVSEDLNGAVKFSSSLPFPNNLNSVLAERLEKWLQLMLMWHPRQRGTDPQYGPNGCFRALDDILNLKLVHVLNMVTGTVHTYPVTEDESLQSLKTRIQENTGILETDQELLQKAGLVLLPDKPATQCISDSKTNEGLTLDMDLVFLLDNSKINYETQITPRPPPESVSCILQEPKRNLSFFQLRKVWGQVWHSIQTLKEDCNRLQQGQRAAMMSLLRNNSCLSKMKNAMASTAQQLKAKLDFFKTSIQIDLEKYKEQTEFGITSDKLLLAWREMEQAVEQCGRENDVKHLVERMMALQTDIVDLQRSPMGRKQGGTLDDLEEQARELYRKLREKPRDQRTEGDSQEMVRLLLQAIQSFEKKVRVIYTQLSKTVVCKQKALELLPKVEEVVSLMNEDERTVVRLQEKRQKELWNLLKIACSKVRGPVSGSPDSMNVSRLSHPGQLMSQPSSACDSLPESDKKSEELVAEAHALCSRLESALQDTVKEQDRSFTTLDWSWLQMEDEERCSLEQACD
Method in brief: (§1)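 C57BL/6 marrow-derived macrophages were cultured in 70% growth medium/30% L929-conditioned medium and refreshed 12-14 h before stimulation. Stimuli were TNF 40 ng/ml or LPS 100 ng/ml, ± compound at 25 μM from a 200x DMSO stock. Western blots tracked IKK, p38, IκBα and phospho-RelA. Results from three independent experiments were quantitated and normalized.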

[2] = target: T1, Inhibitor of nuclear factor kappa-B kinase subunit beta (Mus musculus); test: Inhibition of IKKbeta in C57BL/6 mouse BMDM cells assessed as inhibition of LPS-induced IkappaBalpha phosphorylation at 50 uM up to 90 mins by Western blot analysis
[3] = target: T1, Inhibitor of nuclear factor kappa-B kinase subunit beta (Mus musculus); test: Inhibition of IKKbeta in C57BL/6 mouse BMDM cells assessed as inhibition of TNFalpha-induced RelA phosphorylation at 25 uM after 5 mins by Western blot analysis; method in brief: as §1
[4] = target: T1, Inhibitor of nuclear factor kappa-B kinase subunit beta (Mus musculus); test: Inhibition of IKKbeta in C57BL/6 mouse BMDM cells assessed as inhibition of TNFalpha-induced phosphorylation at 25 uM after 5 mins by Western blot analysis; method in brief: as §1
[5] = target: Toll-like receptor 2 (Mus musculus) (UniProt Q9QUN7); test: Inhibition of MyD88 recruitment to TLR2 in C57BL/6 mouse BMDM cells assessed as inhibition of HKSA-induced IkappaBalpha degradation up to 90 mins by Western blot analysis
Method in brief: (§2)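 Bone marrow macrophages from C57BL/6 mice, grown in 70% growth medium (DMEM, 10% FBS) plus 30% L929-conditioned medium and given fresh medium 12-14 h before stimulation. Stimuli: IL-1 40 ng/ml, HKSA ~10^8 cfu/ml, pI:pC 50 μg/ml or CpG 10 μg/ml, ± compound at 10 μM (final) added from a 200x DMSO stock. IκBα and p38 profiled by immunoblot. Three independent experiments, quantitated and normalized.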

[6] = target: T2, Toll-like receptor 3 (Mus musculus) (UniProt Q99MB1); test: Inhibition of TRIF recruitment to TLR3 in C57BL/6 mouse BMDM cells assessed as inhibition of pI:pC-induced p38 MAPK activity up to 90 mins; method in brief: as §2
T2 sequence (whole entry): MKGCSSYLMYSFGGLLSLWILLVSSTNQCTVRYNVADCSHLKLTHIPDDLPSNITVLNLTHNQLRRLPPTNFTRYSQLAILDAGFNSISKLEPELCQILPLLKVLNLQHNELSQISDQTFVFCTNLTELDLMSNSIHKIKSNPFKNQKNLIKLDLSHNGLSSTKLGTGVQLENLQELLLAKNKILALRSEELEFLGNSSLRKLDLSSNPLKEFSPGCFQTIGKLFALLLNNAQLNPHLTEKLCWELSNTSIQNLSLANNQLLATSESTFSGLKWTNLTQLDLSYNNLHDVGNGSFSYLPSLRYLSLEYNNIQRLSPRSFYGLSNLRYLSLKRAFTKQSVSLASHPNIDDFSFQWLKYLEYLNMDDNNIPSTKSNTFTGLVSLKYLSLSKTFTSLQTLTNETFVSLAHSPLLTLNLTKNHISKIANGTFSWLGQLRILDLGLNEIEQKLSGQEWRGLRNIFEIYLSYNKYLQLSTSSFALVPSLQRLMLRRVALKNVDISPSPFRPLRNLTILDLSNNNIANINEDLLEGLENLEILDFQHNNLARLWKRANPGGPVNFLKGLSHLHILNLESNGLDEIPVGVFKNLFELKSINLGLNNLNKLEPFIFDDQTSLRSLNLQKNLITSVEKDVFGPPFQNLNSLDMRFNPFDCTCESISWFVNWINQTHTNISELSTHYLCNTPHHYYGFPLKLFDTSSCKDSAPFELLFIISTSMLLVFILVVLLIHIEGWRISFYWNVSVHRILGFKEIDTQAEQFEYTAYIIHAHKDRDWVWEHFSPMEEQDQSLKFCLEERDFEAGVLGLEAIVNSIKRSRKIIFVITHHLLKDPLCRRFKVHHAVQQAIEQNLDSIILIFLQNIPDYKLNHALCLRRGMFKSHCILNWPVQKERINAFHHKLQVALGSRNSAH

Toll-like receptor 2 (Mus musculus), sequence (Q9QUN7 whole entry): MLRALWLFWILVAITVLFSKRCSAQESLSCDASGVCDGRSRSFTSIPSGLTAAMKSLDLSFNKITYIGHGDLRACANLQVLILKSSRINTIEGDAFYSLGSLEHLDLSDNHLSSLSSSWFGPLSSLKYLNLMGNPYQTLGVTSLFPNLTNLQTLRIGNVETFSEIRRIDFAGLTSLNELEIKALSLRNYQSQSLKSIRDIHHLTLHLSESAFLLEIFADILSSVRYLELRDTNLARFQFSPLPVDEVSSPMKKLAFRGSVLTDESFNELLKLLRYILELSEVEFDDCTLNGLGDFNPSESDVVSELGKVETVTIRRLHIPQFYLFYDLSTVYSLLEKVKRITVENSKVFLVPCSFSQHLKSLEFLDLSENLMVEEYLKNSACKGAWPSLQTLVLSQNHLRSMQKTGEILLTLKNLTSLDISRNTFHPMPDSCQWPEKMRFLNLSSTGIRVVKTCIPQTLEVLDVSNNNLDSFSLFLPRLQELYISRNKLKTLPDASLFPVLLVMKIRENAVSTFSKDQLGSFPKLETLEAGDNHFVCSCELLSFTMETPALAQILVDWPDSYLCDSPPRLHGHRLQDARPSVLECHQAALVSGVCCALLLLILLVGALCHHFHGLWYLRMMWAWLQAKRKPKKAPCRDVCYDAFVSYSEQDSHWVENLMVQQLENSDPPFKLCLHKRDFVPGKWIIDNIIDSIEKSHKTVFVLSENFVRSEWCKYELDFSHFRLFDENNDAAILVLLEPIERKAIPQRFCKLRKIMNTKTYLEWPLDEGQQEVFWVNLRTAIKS

| inhibition [1] | inhibition of IkappaBalpha phosphorylation (active/not active) [2] | inhibition [3] | inhibition [4] | inhibition [5] | inhibition [6] | SMILES |
| --- | --- | --- | --- | --- | --- | --- |
| inactive | inactive | inactive | inactive | Active | – | O=C(CCCCCN1C(=O)CCC1=O)Oc1ccc2cc(C(C(=O)NCc3ccccc3)N(C(=O)Cc3ccc4c(c3)OCO4)C3CC3)ccc2c1 (stereo unspecified) |
| inactive | Active | inactive | inactive | Active | – | O=C(CCCCCCCC(=O)ON1C(=O)CCC1=O)Oc1ccc2cc(C(C(=O)NCc3ccccc3)N(C(=O)Cc3ccc4c(c3)OCO4)C3CC3)ccc2c1 (stereo unspecified) |
| inactive | Active | inactive | inactive | Active | inactive | O=C(CCCCCN1C(=O)C=CC1=O)Oc1ccc2cc(C(C(=O)NCc3ccccc3)N(C(=O)Cc3ccc4c(c3)OCO4)C3CC3)ccc2c1 (stereo unspecified) |
